From the array DNA melting data of Ke et al. (doi:10.1101/2024.01.08.574731)

How the values were obtained:
[1] = folding enthalpy; higher = less favourable; fluorescence melt of hairpins on a sequencing array, two-state fit; details: sodium 0.088 M
Procedure, shortened: (§1)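 Folding enthalpy and melting temperature were estimated with bootstrapped two-state fits and combined across four replicates by inverse-variance weighting, with fitted temperatures raised by 9.35 °C to match UV melts. The data were Cy3 fluorescence of library hairpins, with annealed Cy3 and quencher oligos, on a sequenced MiSeq flow cell in 50 mM Na-HEPES pH 8.0, 25 mM NaCl, imaged in 2.5 °C steps up to 60 °C and normalised to pre-quench Cy3 and control constructs.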

[2] = melting temperature; fluorescence melt of hairpins on a sequencing array, two-state fit, raised by 9.35 °C to match UV melts; details: sodium 0.088 M
Procedure, shortened: as §1

| Sequence | folding enthalpy [1] | Tm [2] |
| --- | --- | --- |
| GCCTCGCGAAAGCTAAGC ((.(.((....)).).)) | -6.03 kcal/mol | 25.6 °C |
| GCCGAGGGAAACTTCGGC (((((.(....).))))) | -46.2 kcal/mol | 56.8 °C |
| GATCAATACGTTGATC ((((((....)))))) | -37.9 kcal/mol | 48 °C |
| GCGGTGGACCGC ((((....)))) | -26.6 kcal/mol | 59.6 °C |
| GATCCCGAGGGGGATC ((((((....)))))) | -35.3 kcal/mol | 59.7 °C |
| GGACACGAAAGTGGGTCC ((((((....)))..))) | -19.9 kcal/mol | 48.7 °C |
| GATCACCGGGGTGATC ((((((....)))))) | -46.5 kcal/mol | 62.7 °C |
| GATCTAGTCTAGATC ((((((...)))))) | -34.2 kcal/mol | 41.1 °C |
| CGCTCGGAAACGATGCG ((((((....))).))) | -35.4 kcal/mol | 51.8 °C |
| GATCCATCAGTGGATC ((((((....)))))) | -34.9 kcal/mol | 51.6 °C |
| GCTCGGCGAAAGCACAGC (((..((....))..))) | -12.2 kcal/mol | 51.2 °C |
| GTCTGTGAAAACAGAC ((((((....)))))) | -36.1 kcal/mol | 57.8 °C |
| GATAGACGAAAGTCATC (((.(((....)))))) | -15.4 kcal/mol | 38.4 °C |
| GCATGCGAAAGCACATGC ((((((....)))..))) | -19 kcal/mol | 51 °C |
| GCCGTTCGAAAGAAGGGC (((.(((....))).))) | -44 kcal/mol | 60.2 °C |
| GATCTTCACCAAGATC ((((((....)))))) | -35.5 kcal/mol | 41.9 °C |
| GATCGCCAGGCGATC ((((((...)))))) | -35.1 kcal/mol | 67.1 °C |
| GAAATCGGAAACGACTTC (((.(((....))).))) | -24.8 kcal/mol | 32.4 °C |
| GATCTCGTTTGAGATC ((((((....)))))) | -32.9 kcal/mol | 55.6 °C |
| GCTACAGGAAACTGTAGC (((((((....))))))) | -47.9 kcal/mol | 63.7 °C |
| GATCGTTTCACGATC ((((((...)))))) | -33.5 kcal/mol | 58.6 °C |
| GCAGTCGAAAGACCTGC ((((((....))).))) | -29.9 kcal/mol | 51.2 °C |
| GACAGGCGAAAGCCGGTC (((.(((....))).))) | -25.9 kcal/mol | 67.1 °C |

| Sequence | folding enthalpy [1] | Tm [2] |
| --- | --- | --- |
| GATCTTCGTAAAGATC ((((((....)))))) | -40.8 kcal/mol | 44.9 °C |
| GACACCGAAAGGTCGTC ((((((....))).))) | -21.7 kcal/mol | 50.2 °C |
| GATCCACGTATGGATC ((((((....)))))) | -31.8 kcal/mol | 51.6 °C |
| GTCACGGGAAACTGTGAC (((((.(....).))))) | -40.1 kcal/mol | 54.6 °C |
| GGAGTCGGAAACGACTTC (.(((((....))))).) | -25.6 kcal/mol | 55.5 °C |
| GTAGGAGGAAACTCCCAC ((.((((....)))).)) | -16.4 kcal/mol | 30.9 °C |
| GCGAACGAAAGTTTCCGC ((((((....)))..))) | -21.1 kcal/mol | 36.2 °C |
| GGAGGTCGAAAGACGTCC (((.(((....))).))) | -37.7 kcal/mol | 57.8 °C |
| GATCAACCGGTTGATC ((((((....)))))) | -53.5 kcal/mol | 55.9 °C |
| GGTGCTGGAAACGGTACC (((.(.(....).).))) | -35.8 kcal/mol | 41.2 °C |
| GCCGCGCGAAAGCGTAGC ((..(((....)))..)) | -13.8 kcal/mol | 48.9 °C |
| GGTCGGCGAAAGCCACC (((.(((....)))))) | -14.8 kcal/mol | 55.3 °C |
| GGTTGTCGAAAGACACC (((.(((....)))))) | -25.9 kcal/mol | 53.1 °C |
| GCATAAGCGAAAGCTTGC (((..(((....)))))) | -14.7 kcal/mol | 46.3 °C |
| GGCAACGAAAGTTGTGCC ((((((....)))..))) | -13.5 kcal/mol | 51.2 °C |
| GTGCCACGAAAGTGTCAC (((.(((....))).))) | -30 kcal/mol | 53.1 °C |
| GACTGCGAAAGCAGGGTC ((((((....)))..))) | -12.4 kcal/mol | 62.2 °C |
| GCTGTGCGAAAGCAACGC ((..(((....)))..)) | -13.7 kcal/mol | 49.9 °C |
| GGATCTGGAAACAGGTCC (((.(((....))).))) | -31.5 kcal/mol | 50.6 °C |
| GATCGATGTTCGATC ((((((...)))))) | -29.4 kcal/mol | 51 °C |
| GCCTTCGAAAGAACTGGC ((((((....)))..))) | -21.9 kcal/mol | 35.7 °C |
| GAAAGCGAAAGCTTGTTC ((((((....)))..))) | -12.5 kcal/mol | 36.8 °C |
| GAAGAACGAAAGTTGTTC (((.(((....))).))) | -32.7 kcal/mol | 41.4 °C |
